Most compounds without a hit are left out; they make up all but 3.5% or so of the library.
MrgX1 allo act: human MrgX1 positive allosteric modulation, primary screen. Q96LB2. AID 588675. hit rate 0.63% among 310,000. MrgX1-HEK293, Fluo-4 calcium flux, FDSS; hits give high values. B-score at 10 µM;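 active = plate-corrected calcium response at least 3 library SD above typical, normal starting fluorescence, not activating the receptor alone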;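 note: compound read alongside a low EC10 to EC30 dose of BAM8-22 agonist; peak minus trough fluorescence over baseline measured at the second addition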
Target sequence (Q96LB2 whole entry, looked up): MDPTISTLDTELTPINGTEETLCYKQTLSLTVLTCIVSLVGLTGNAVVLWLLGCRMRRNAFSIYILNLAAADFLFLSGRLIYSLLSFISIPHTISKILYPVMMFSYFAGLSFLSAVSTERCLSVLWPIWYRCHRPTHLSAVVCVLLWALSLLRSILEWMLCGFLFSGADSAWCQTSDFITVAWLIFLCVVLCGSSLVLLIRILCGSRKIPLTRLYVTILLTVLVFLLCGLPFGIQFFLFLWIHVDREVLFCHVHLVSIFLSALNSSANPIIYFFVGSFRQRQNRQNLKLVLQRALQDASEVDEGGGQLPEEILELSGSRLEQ
MrgX1 agonist: agonists of human MrgX1 receptor; MrgX1-HEK293 cells, Fluo-4 calcium fluorescence, agonist mode; hits give high values; Q96LB2; hit rate 0.44% among 310,000; B-score at 10 µM;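 active = calcium response B-score plate-corrected fluorescence ratio at least 3 library SD, with starting fluorescence B-score inside 5 SD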
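System: HEK293 cells stably expressing human MrgX1 receptor; Dosing: test compound in the initial addition of three; Schedule: overnight plating, then 30 min 37 °C plus 30 min room-temperature dye loading; Detection: kinetic calcium dye fluorescence, Fluo-4 NW; Controls: per-plate positive and negative controls for Z′ factor.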
RGS4 pot: potentiators or activators of RGS4; HEK293 M3R/inducible RGS4, carbachol calcium flux Fluo4; hits give low values; AID 463111; B-score at 10 µM; hit rate 0.92% among 310,000;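 active = B-score of the integrated calcium signal more than 4 SD below the library mean, with starting fluorescence not abnormally high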;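 note: negative B-score means reduced calcium response which marks RGS4 activation or potentiation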
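Assay system: HEK293 FlpIn-TREx cells, stable M3R, doxycycline-inducible RGS4 / Probe or stimulus: carbachol, ECmax concentration / Times: overnight RGS4 induction, 30 min dye load 37 °C, 20 min compound RT / Signal: kinetic calcium fluorescence imaging with Fluo4-AM dye, 2 µM / Measure: Agonist-evoked peak-minus-minimum fluorescence over baseline, integrated ratio, B score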
MrgX1 antag: blocks BAM8-22 activation of human MrgX1 receptor. AID 588676. B-score at 10 µM. MRGX1-HEK293 calcium flux, Fluo-4, BAM8-22 antagonism; hits give low values. hit rate 1.3% among 310,000;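 active = calcium-response B-score plate-corrected more than 3 library SD below zero, starting fluorescence within 5 deviations, no agonist response on first addition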;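 note: peak minus trough fluorescence over baseline after final BAM8-22 challenge near maximal dose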
RGS4 inh: inhibitors of human RGS4. P49798. HEK293 M3R/RGS4 inducible, Fluo-4 calcium flux; hits give high values; triggered by carbachol at its EC20. B-score at 10 µM. hit rate 0.45% among 310,000. AID 463165;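 active = B-score, a plate-corrected calcium signal, over three deviations above library mean, with baseline fluorescence within five deviations of library mean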;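 note: RGS4 expression induced by doxycycline in cells with stable M3 receptor; B-score is computed from the integrated fluorescence ratio over baseline after carbachol; higher B-score means a larger calcium signal and so more RGS4 inhibition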
MrgX1 PAM conf: human MrgX1 positive allosteric modulation, re-confirmation; AID 602413; activation (ratio percentage), % at 10 µM; shares compounds with MrgX1 allo act; hit rate 13% among 1,200; MrgX1-HEK293, Fluo-4 calcium fluorescence, FDSS;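 active = ratio at least 3 SD above the weak peptide control, stable starting fluorescence, no direct agonism earlier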;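 note: compound followed by low BAM8-22 agonist challenge near EC20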
HEK293 Ca flux: activity in parental HEK293 cells lacking MrgX1 | shares compounds with MrgX1 antag | fluorescence ratio F(max-min)/F0 at 10 µM | Fluo-4 calcium fluorescence, FDSS | AID 624111 | hit rate 2% among 4,000;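 active = duplicate-averaged calcium fluorescence ratio at least three times the standard deviation of buffer wells, a nonspecific response in parental cells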
HEK293 Ca counter: activity in parental HEK293 cells without MrgX1. shares compounds with MrgX1 antag. parental HEK293 calcium flux, Fluo-4 fluorescence ratio; hits give high values. fluorescence ratio F(max-min)/F0 at 10 µM. hit rate 0.4% among 4,000. AID 624114;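 active = calcium fluorescence ratio, averaged over duplicates, at least 3 SD of the buffer-well ratio, meaning a nonspecific response in receptor-free cells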;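 note: untransfected parental HEK293 lacking MrgX1 used as counterscreen for MrgX1 allosteric activators; fluorescence change taken during the second addition on a kinetic imager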
HEK293 Ca cntr2: counter-screen for MrgX1 activators: effect in parental HEK293 cells; shares compounds with MrgX1 antag; Fluo-4 calcium fluorescence (FDSS); hits give high values; fluorescence ratio F(max-min)/F0 at 10 µM; hit rate 8.7% among 4,000;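 active = calcium fluorescence ratio at least three times the spread of buffer wells, meaning a non-specific response in parental cells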
Starred values were filed as active, the others as inactive; i = inactive; / = no result given.

SMILES	MrgX1 allo act	MrgX1 agonist	RGS4 pot	MrgX1 antag	RGS4 inh	MrgX1 PAM conf	HEK293 Ca flux	HEK293 Ca counter	HEK293 Ca cntr2
CCOC(=O)c1cnc2ccc(C(=O)OC)cc2c1NCCN1CCOCC1	i	i	i	i	i	/	/	/	/
Cc1ccc(NC(=O)CSc2nnc(C3CC3)n2N)cc1S(=O)(=O)N1CCOCC1	7.9*	i	i	i	i	i	i	i	i
O=C(CCc1nc(-c2ccccc2Cl)no1)NC1CCCCC1	i	i	i	i	i	/	/	/	/
O=C(NC12CC3CC(CC(C3)C1)C2)c1ccccc1O	9.8*	i	i	i	i	i	i	i	i
N#Cc1ccc(-c2ccco2)nc1SCC(=O)c1ccc(Cl)cc1	8.4*	i	i	i	i	i	0.48*	i	i
Cc1cccc(/C=C2/Sc3ccc(C(=O)N4CCOCC4)cc3NC2=O)c1	23*	i	i	i	i	i	i	i	i
CC(=O)c1cc(CC=C(C)C)c(O)cc1O	9.9*	i	i	i	i	i	i	i	i
CC12CCC(=O)N1C(C(=O)Nc1nc(-c3ccc(F)c(F)c3)cs1)CS2 (stereo not drawn)	i	i	i	i	i	/	/	/	/
CCOc1ccccc1CNC(=O)Cn1nc(C)c2c(C)n(-c3ccc(C)cc3)nc2c1=O	i	i	i	i	i	/	/	/	/
COC(=O)c1cccc(S(=O)(=O)N2CCOCC2)c1	i	i	i	i	i	/	/	/	/
OC(CN1CCOCC1)Cn1c2ccccc2c2ccccc21 (stereo not drawn)	i	i	i	i	i	/	/	/	/
COc1ccc(S(=O)(=O)N(CC(=O)NC2CC3CCC2C3)c2ccccc2OC)cc1 (stereo not drawn)	8.3*	i	i	i	i	i	i	i	i
CCOc1c(Cl)cc(/C=C/C(=O)N(CC)CC(=O)Nc2ccc(NC(C)=O)cc2)cc1OC	i	i	i	i	i	/	/	/	/
Cc1nc2cc(Cl)ccc2n1-c1ccccc1	16*	i	i	i	i	i	i	i	i
O=C(/C=C/c1ccc(S(=O)(=O)N2CCOCC2)cc1)NC(=S)Nc1ccc(Cl)cc1Cl	i	i	i	i	i	/	/	/	/
Cc1ccc(-c2nn(-c3ccccc3)cc2CO)cc1	38*	i	i	i	i	6.8%*	i	i	i
Oc1cc2c(c(Cl)c1O)CCNCC2c1ccccc1 (stereo not drawn)	i	i	i	i	i	/	/	/	/
COc1ccc(C)cc1NC(=O)C(C)N(c1ccc(C)cc1)S(C)(=O)=O (stereo not drawn)	7.6*	i	i	i	i	i	i	i	i
Cc1ccc(Nc2cc(C)c3ccc(O)cc3n2)cc1C	10*	i	i	i	i	i	i	i	i
C#CCOC(=O)Nc1cccn(Cc2c(Cl)cccc2Cl)c1=O	i	i	i	i	i	/	/	/	/
COc1ccccc1-n1c(=O)c2c3c(sc2n2c(SC)nnc12)CCC3	15*	i	i	i	i	i	i	i	i
Cc1ccc(NC(=O)CSCC(=O)N(C)CC(=O)Nc2cccc3ccccc23)cc1	i	i	i	i	i	/	/	/	/
NC(=O)COC(=O)c1cccc(S(=O)(=O)N2CCCCC2)c1	11*	i	i	i	i	i	i	i	i
